# hIAP inh – human IAP inhibitors, primary screen, biochemical, luminescence, uHTS; inhibition, % at 10 µM; actives 0.12% (n = 330,000); Intestinal-type alkaline phosphatase (Homo sapiens), P09923; purified IAP, CDP-Star luminescence, 30 min;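 active means inhibition reaching a set limit with compound at 10 µM in the primary screen, cut at about 35% in these data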;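 further: plate controls were DMSO wells with enzyme for no effect and no-enzyme buffer wells for full effect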
# Target sequence (P09923 whole entry, looked up): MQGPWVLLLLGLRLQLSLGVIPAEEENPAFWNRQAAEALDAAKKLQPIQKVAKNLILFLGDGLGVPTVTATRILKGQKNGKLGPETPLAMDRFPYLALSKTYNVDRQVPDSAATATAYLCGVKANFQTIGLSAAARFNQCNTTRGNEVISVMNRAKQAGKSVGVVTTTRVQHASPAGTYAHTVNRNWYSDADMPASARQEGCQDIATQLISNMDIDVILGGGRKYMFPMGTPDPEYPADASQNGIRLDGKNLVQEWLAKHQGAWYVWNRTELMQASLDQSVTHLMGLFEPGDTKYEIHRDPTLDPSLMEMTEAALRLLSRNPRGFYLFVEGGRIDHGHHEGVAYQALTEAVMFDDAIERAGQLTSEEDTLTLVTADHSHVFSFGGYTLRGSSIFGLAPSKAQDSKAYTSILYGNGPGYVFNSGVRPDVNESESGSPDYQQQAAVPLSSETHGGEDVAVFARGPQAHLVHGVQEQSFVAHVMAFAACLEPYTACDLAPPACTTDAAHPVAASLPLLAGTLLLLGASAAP
# bIAP act – bovine intestinal alkaline phosphatase activators, primary screen, biochemical, bovine IAP, CDP-star luminescence. activation factor at 20 µM. AID 1016, 2008. alkaline phosphatase, intestinal [Bos taurus]. actives 0.17% (n = 200,000). purified bovine IAP, 30 min; hits give high values; fold of DMSO-control signal, blank-subtracted;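 active means activation factor of 2 or more at 20 µM, a signal rise over negative controls twice the positive control's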
# mIAP act – activators of mouse IAP, primary screen, biochemical, luminescence, uHTS. activation factor at 10 µM. muIAP, CDP-Star luminescence, 30 min; hits give high values; 1 = vehicle-only enzyme signal, 0 = enzyme-free wells. intestinal alkaline phosphatase [Mus musculus]. actives 0.24% (n = 330,000);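 active means activation factor of at least 2 at 20 µM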
#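 also added = chemiluminescent substrate CDP-Star | test system = mouse IAP enzyme | signal = chemiluminescence readout | compound = DMSO-dissolved test compounds | incubation = 30 min at room temperature | benchmarks = DMSO wells, no-enzyme wells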
# mIAP inh – inhibitors of mouse IAP, primary screen, biochemical, luminescence, uHTS. intestinal alkaline phosphatase [Mus musculus]. purified mouse IAP, CDP-Star luminescence, 30 min. inhibition, % at 10 µM. actives 0.2% (n = 330,000). AID 2806, 2010;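 active means inhibition of at least 40% at 10 µM in the primary screen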;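 further: plate controls were DMSO with enzyme for no effect and no enzyme wells for full effect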
# bIAP inhibitor – bovine intestinal alkaline phosphatase inhibitors, primary screen, selectivity assay for TNAP inhibitor project, biochemical, bovine IAP, CDP-star luminescence; alkaline phosphatase, intestinal [Bos taurus]; purified bovine IAP, 30 min; inhibition, % at 20 µM; 190,000 tested, under 10 active;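 active means over 50% inhibition of intestinal alkaline phosphatase at 20 µM in the single-dose screen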
#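 Assay system – bovine IAP enzyme · Quantity – bovine IAP at 1/65,000,000 final dilution · Detection – CDP-star luminescence signal · Times – 30 min reaction at room temperature · Also added – CDP-star substrate at 30 µM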
# hIAP activ – human IAP activators, primary screen, biochemical, luminescence, uHTS | Intestinal-type alkaline phosphatase (Homo sapiens), P09923 | purified human IAP, CDP-Star luminescence, 30 min; hits give high values; 1 = vehicle-only enzyme, 0 = enzyme-free background | activation factor at 10 µM | actives 0.16% (n = 330,000) | AID 2524, 2010;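 active means activation factor of the enzyme at least 2-fold when tested at 20 µM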
# Active calls of the source: *; i = inactive; . = not tested or not shown. This is a sample that favours compounds with a hit; in the whole collection about 0.77% have one here.
SMILES,hIAP inh,bIAP act,mIAP act,mIAP inh,bIAP inhibitor,hIAP activ
COc1cc(C(=O)N2CCN(C(=O)CC(C)C)CC2)cc(OC)c1OC,-7,1,0.6,40*,0,1.1
CC(C)N(CC(N)=O)c1ccc(S(=O)(=O)N2CCCC2)cn1,1,.,1.1,-10,.,0.99
Cc1ccc2ncccc2c1,-9,.,1.1,-10,.,1.1
CCn1c(SCC(=O)NC2CC2)nnc1-c1cccc(OC)c1,-18,.,1,-2,.,1.2
OCCC1CN(Cc2ccc3nsnc3c2)CCN1CCc1ccccc1 (centres undefined),1,1,1,-2,0,0.99
Cc1oc(S(=O)(=O)N2CCCCC2)cc1NC(=O)Nc1ccc(Cl)cc1,-35,.,2.6*,-156,.,1.4
OCCNc1ncnc2c1c(-c1ccccc1)c(-c1ccccc1)n2Cc1ccco1,17,1.1,1,-1,-13,0.83
CCOc1ccc(Oc2ccc(NC(=O)[C@@H](NC(N)=O)[C@@H](C)CC)cc2)cc1,-14,.,1.2,-17,.,1.1
CCn1c(C)cc(/C=C2/SC(=S)NC2=O)c1C,21,0.9,0.48,52*,12,0.79
Cc1ccc(C(O)c2nc3ccccc3n2C(C)C)cc1 (centres undefined),3,2.5*,1,-3,-149,0.97
N#CC1(NC(=O)COC(=O)c2ccccc2SCC(=O)N2CCCC2)CCCCC1,-3,.,0.98,2,.,1
O=C(CCC1CCCCC1)Nc1ncn[nH]1,-2,2.3*,1.2,-21,-128,1
CCOc1ccccc1C(=O)NC1CCNCC1,-6,.,1,-5,.,1.1
CCCc1cc(C(=O)Nc2nccs2)cs1,-4,0.9,0.34,66*,12,1
O=C(NC(=S)NNC(=O)c1cc2ccccc2cc1O)c1ccco1,-124,0.9,0.65,35,8,2.2*
CC1OC(Oc2c(-c3cc(O)c(O)c(O)c3)oc3cc(O)cc(O)c3c2=O)C(O)C(O)C1O (centres undefined),-11,.,0.86,14,.,1.1
Cc1cc(C)cc(NC(=S)NCCN(C2CCCCC2)C2CCCC2)c1,-29,0.4,2.1*,-106,.,1.3
CNC(=S)Nc1ccc([N+](=O)[O-])c(C)c1,-2,0.9,1.1,-6,8,1
Cc1ccc(C)c(NC(=S)NCCSc2ccc(Cl)cc2)c1,-5,0.6,1.9,-87,36,1.1
C/C(=N/NC(=O)CNS(=O)(=O)c1ccccc1)c1ccc(Br)cc1,6,.,1,0,.,0.94
COCCn1c(SCC(=O)NC(=O)NCc2ccccc2)nc2ccccc2c1=O,-9,.,1.1,-10,.,1.1
Cc1nonc1OCCNc1ccc([N+](=O)[O-])cc1,-2,2.2*,0.89,11,-121,1
O=C(Oc1c(Br)cc([N+](=O)[O-])cc1Br)c1cccnc1,-133,1,1,0,-3,2.3*
COCCn1c(N/N=C(C)/C=C/c2ccccc2)nc2c1c(=O)[nH]c(=O)n2C,.,2.8*,.,.,-179,.
NS(=O)(=O)c1cccc(NC(=O)COC(=O)CCCc2c[nH]c3ccccc23)c1,0,0.7,1,-1,28,1
SMILES,hIAP inh,bIAP act,mIAP act,mIAP inh,bIAP inhibitor,hIAP activ
CC(=O)NNc1ncnc2c1cnn2-c1ccc(C)c(Cl)c1,-57,1.1,1.2,-18,-14,1.6
CN(C)S(=O)(=O)c1ccc(C(=O)OCC2CC2(Cl)Cl)cc1 (centres undefined),-7,.,1,-2,.,1.1
COc1ccc2oc(=O)c(C(=O)NCCc3ccc(OC)c(OC)c3)cc2c1,-16,.,0.99,1,.,1.2
Cc1cccc(NC(=S)NC(=O)/C=C/c2ccco2)c1,-21,1,0.83,17,-2,1.2
COc1ccc(CCNC(=O)CSc2cn(Cc3cccc(C)c3)c3ccccc23)cc1OC,7,0.9,2.2*,-125,13,0.93
COC(=O)N/N=C/c1c(C)nn(-c2cccc(Cl)c2)c1Cl,10,3*,0.96,4,-201,0.9
CC(C)Cc1nc2ccccc2[nH]1,-41,.,1,0,.,1.4
S=C(NCC1CCCCC1)Nc1cccnc1,11,0.9,1,-1,5,0.89
COc1ccc(NC(=O)Nc2ccc3c(c2)C(=O)N([C@H](C)CO)C[C@H](C)[C@@H](CN(C)C(=O)Nc2ccc(OC)cc2)O3)cc1,2,.,2.3*,-134,.,0.98
Cc1ccccc1-n1ccnc1SCC(=O)Nc1cccc(S(=O)(=O)NC2=NCCC2)c1,-10,.,1,-3,.,1.1
CCC(=O)Nc1cccc(C2=NN(c3ccccc3)C(c3ccc(OC)cc3)C2)c1 (centres undefined),-39,.,2.7*,-173,.,1.4
O=C(NCCc1ccccc1)c1cc(-c2ccccc2)c(N2CCOCC2)s1,-16,.,2.8*,-181,.,1.2
COCc1c(C(=O)Nc2ccc3nc(N4CCOCC4)sc3c2)oc2ccccc12,6,.,1.1,-8,.,0.94
COc1ccc(NC(=O)CN2C(=O)NC(C)(c3ccccc3)C2=O)cc1Cl (centres undefined),3,.,0.99,0,.,0.97
Cc1ccc(N/C(N)=N/c2nc3c(c(=O)[nH]2)CCCC3)c(C)c1,-1,1.5,1.3,-26,-54,1
Cc1cccc(NCc2nc3ccccc3n2Cc2ccccc2)c1,2,9.5*,1.1,-9,i,0.98
OC[C@@H]1[C@@H](c2ccc(F)cc2)C(c2cccc(Cl)c2)=NN1c1ccccc1,.,.,2.1*,-113,.,.
Cc1cc(C)nc(/N=C(\N)Nc2ccc(OCc3ccccc3)cc2)n1,-108,6.2*,1.7,-70,i,2.1*
CN(CC(=O)Nc1ccccc1C(F)(F)F)C(=O)c1ccc(N2C(=O)CCC2=O)cc1,-4,.,0.9,10,.,1
COc1ccc(N(C(=O)c2ccn[nH]2)C(C(=O)NC(C)(C)C)c2ccc(F)cc2)cc1 (centres undefined),0,3*,1.1,-13,-201,1
O=C1CC(c2ccccc2)c2c(O)cc(O)cc2O1 (centres undefined),6,0.9,1,-3,14,0.94

# Source: PubChem BioAssay
